Experimental data reported in ChEMBL document CHEMBL1255290, “Characterization of a novel human immunodeficiency virus type 1 protease inhibitor, A-790742” (Antimicrob Agents Chemother, 2008).

Columns and labels:
[1] = system: Human immunodeficiency virus 1; test: (§1) Antiviral activity against HIV1 P21 infected in human MT4 cells derived from viral passages with A-790742 harboring protease L23I, L33F, K45I, A71A/V, V77I, V82L, and I84V mutation assessed as reduction in viral cytopathogenicity treated 1 hr post infection measured 5 days post infection by MTT assay relative to wild type HIV1 pNL4-3; type: functional
Procedure, shortened: (§2)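 For the assay, 10⁶ MT-4 cells were infected at MOI 0.003, washed after 1 h, and plated at 10⁴ cells/well with eight serial compound dilutions in triplicate (0.5% DMSO final). MTT cytopathic read-out at day 5; EC50 from dose-response fitting.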

[2] = system: Human immunodeficiency virus 1; test: Antiviral activity against HIV1 clone1 infected in HEK293 cells harboring A-790742-selected protease I84V mutation assessed as reduction in viral replication by luciferase reporter gene assay relative to wild type HIV1 pNL4-3; type: functional
Procedure, shortened: (§3)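 Single-cycle assay: HEK-293 cells were cotransfected with luciferase-reporter HIV-1 protease clones plus a VSV-G expression vector. After 4 h, cells were replated at 2 × 10⁴/well over serial inhibitor dilutions in triplicate. Pseudovirus collected at 48 h infected fresh HEK-293 (10⁴/well). Luciferase read 48 h later gave % inhibition versus untreated and EC50. Fold change against WT pNL4-3-Luc (clones 1-4) or RF-Luc (clone 5) is the mean of three experiments.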

[3] = system: Human immunodeficiency virus 1; test: Antiviral activity against HIV1 clone4 infected in HEK293 cells harboring A-790742-selected protease L33F, A71V, G73S, V77I, V82L, and I84V mutation assessed as reduction in viral replication by luciferase reporter gene assay relative to wild type HIV1 pNL4-3; type: functional; procedure, shortened: as §3
[4] = system: Human immunodeficiency virus 1; test: Antiviral activity against HIV1 clone3 infected in HEK293 cells harboring A-790742-selected protease L33F, K45I, V82L, and I84V mutation assessed as reduction in viral replication by luciferase reporter gene assay relative to wild type HIV1 pNL4-3; type: functional; procedure, shortened: as §3
[5] = system: Human immunodeficiency virus 1; test: as §1, with “P9” for “P21”, “V82V/L” for “L23I, L33F, K45I, A71A/V, V77I, V82L,”; type: functional; procedure, shortened: as §2
[6] = system: Human immunodeficiency virus 1; test: as §1, with “P13” for “P21”, “M46I, L63P, A71V,” for “L23I, L33F, K45I, A71A/V, V77I, V82L,”, “V82G” for “I84V”, “RF” for “pNL4-3”; type: functional; procedure, shortened: as §2
[7] = system: Human immunodeficiency virus 1; test: Antiviral activity against HIV1 clone5 infected in HEK293 cells harboring A-790742-selected protease L63P, A71V, and V82G mutation assessed as reduction in viral replication by luciferase reporter gene assay relative to wild type HIV1 RF; type: functional; procedure, shortened: as §3
[8] = system: Human immunodeficiency virus 1; test: as §1, with “P15” for “P21”, “L33L/F,” for “L23I, L33F,”, “K45I,” for “K45I, A71A/V, V77I,”; type: functional; procedure, shortened: as §2
[9] = system: Human immunodeficiency virus 1; test: Antiviral activity against HIV1 clone2 infected in HEK293 cells harboring A-790742-selected protease V82L mutation assessed as reduction in viral replication by luciferase reporter gene assay relative to wild type HIV1 pNL4-3; type: functional; procedure, shortened: as §3
[10] = system: Human immunodeficiency virus 1; test: Antiviral activity against HIV1 P25 infected in human MT4 cells harboring protease L10F, G16E, V32I, M46I, I47A, H69Y, I84V, and T91S mutation derived from viral passages with Lopinavir assessed as reduction in viral cytopathogenicity treated 1 hr post infection measured 5 days post infection by MTT assay; type: functional, organism-based; details: Human immunodeficiency virus 1, P25, MT4; procedure, shortened: as §2
[11] = system: Human immunodeficiency virus 1; test: Antiviral activity against HIV1 isolate 5 infected in human MT4 cells obtained from protease inhibitor-resistant patient harboring protease L10F, I15V, M46I, L63P, A71V, I72L, V82T, I84V, I85V, L90M mutation derived from viral passages with Lopinavir assessed as reduction in viral cytopathogenicity treated 1 hr post infection measured 5 days post infection by MTT assay relative to wild type HIV1 …; type: functional
[12] = system: Human immunodeficiency virus 1; test: Antiviral activity against HIV1 isolate 10 infected in human MT4 cells obtained from protease inhibitor-resistant patient harboring protease L10I, I13V, K20R, L33F, E35D, M36I, N37D, I54L, Q58E, I62V, L63P, A71V, V82A, I84V, L90M mutation derived from viral passages with Lopinavir assessed as reduction in viral cytopathogenicity treated 1 hr post infection measured 5 days post infection by MTT …; type: functional
[13] = system: Human immunodeficiency virus 1; test: Antiviral activity against wild-type HIV1 pNL4-3 infected in human MT4 cells assessed as reduction in viral cytopathogenicity treated 1 hr post infection measured 5 days post infection in presence of 50% human serum by MTT assay; type: functional, organism-based; details: Human immunodeficiency virus 1, pNL4-3, MT4
[14] = system: Human immunodeficiency virus 1; test: Antiviral activity against HIV1 isolate 12 infected in human MT4 cells obtained from protease inhibitor-resistant patient harboring protease L10I, I13V, K20I, E35D, M36I, M46I, I50V, I54V, R57K, I62V, L63P, A71V, V82A, L89V, L90M, Q92K mutation derived from viral passages with Lopinavir assessed as reduction in viral cytopathogenicity treated 1 hr post infection measured 5 days post infection by …; type: functional
[15] = system: Human immunodeficiency virus 1; test: Antiviral activity against HIV1 isolate 4 infected in human MT4 cells obtained from protease inhibitor-resistant patient harboring protease N37T, M46I, Q58E, I64V, T74K, V77I, V82F, L90M mutation derived from viral passages with Lopinavir assessed as reduction in viral cytopathogenicity treated 1 hr post infection measured 5 days post infection by MTT assay relative to wild type HIV1 pNL4-3; type: functional
[16] = system: Human immunodeficiency virus 1; test: Antiviral activity against HIV1 A17 infected in human MT4 cells harboring protease L10F, V32I, M46I, I47V, Q58E, and I84V mutation derived from viral passages with Lopinavir assessed as reduction in viral cytopathogenicity treated 1 hr post infection measured 5 days post infection by MTT assay; type: functional, organism-based; details: Human immunodeficiency virus 1, A17, MT4; procedure, shortened: as §2
[17] = system: Human immunodeficiency virus 1; test: Antiviral activity against HIV1 isolate 6 infected in human MT4 cells obtained from protease inhibitor-resistant patient harboring protease L10I, L24I, M46I, I54V, K55R, Q58E, L63P, I64V, A71V, V82A, T91A mutation derived from viral passages with Lopinavir assessed as reduction in viral cytopathogenicity treated 1 hr post infection measured 5 days post infection by MTT assay relative to wild type …; type: functional
[18] = system: Human immunodeficiency virus 1; test: Antiviral activity against HIV1 isolate 2 infected in human MT4 cells obtained from protease inhibitor-resistant patient harboring protease L10I, I15V, G16E, K20R, E35D, M36I, R41K, I54A, R57K, Q61D, A71V, I72R, V82A, L89I, L90M, Q92K mutation derived from viral passages with Lopinavir assessed as reduction in viral cytopathogenicity treated 1 hr post infection measured 5 days post infection by …; type: functional
[19] = system: Human immunodeficiency virus 1; test: Antiviral activity against HIV1 isolate 13 infected in human MT4 cells obtained from protease inhibitor-resistant patient harboring protease L10I, K14R, L33F, E34Q, R41K, K45R, M46I, I50V, K55R, L63P, A71V, G73T, V77I, V82A, L90M, I93L mutation derived from viral passages with Lopinavir assessed as reduction in viral cytopathogenicity treated 1 hr post infection measured 5 days post infection by …; type: functional
[20] = system: Human immunodeficiency virus 1; test: Antiviral activity against HIV1 isolate 7 infected in human MT4 cells obtained from protease inhibitor-resistant patient harboring protease L10I, M46M/L, G48V, I54V, L63P, A71V, I72M, V77I, V82A, L90M, I93L mutation derived from viral passages with Lopinavir assessed as reduction in viral cytopathogenicity treated 1 hr post infection measured 5 days post infection by MTT assay relative to wild …; type: functional
[21] = system: Human immunodeficiency virus 1; test: Antiviral activity against wild-type HIV1 pNL4-3 infected in human MT4 cells assessed as reduction in viral cytopathogenicity treated 1 hr post infection measured 5 days post infection in absence of human serum by MTT assay; type: functional, organism-based; details: Human immunodeficiency virus 1, pNL4-3, MT4; procedure, shortened: as §2
[22] = system: Human immunodeficiency virus 1; test: Antiviral activity against HIV1 isolate 9 infected in human MT4 cells obtained from protease inhibitor-resistant patient harboring protease L10I, I15I/V, K20R, L33F, E35D, M36I, N37D, R41K, K43I, M46I, I54V, I62V, L63P, A71T, I72T, V82A, I84V, L90M, I93L mutation derived from viral passages with Lopinavir assessed as reduction in viral cytopathogenicity treated 1 hr post infection measured 5 days …; type: functional
[23] = system: Human immunodeficiency virus 1; test: Antiviral activity against HIV1 isolate 8 infected in human MT4 cells obtained from protease inhibitor-resistant patient harboring protease L10I, I13V, L33F, E34Q, R41K, M46I, I54V, K55R, R57K, Q58E, I62V, L63P, A71V, I72I/T, G73S, V82A, I84V, L90M mutation derived from viral passages with Lopinavir assessed as reduction in viral cytopathogenicity treated 1 hr post infection measured 5 days post …; type: functional
[24] = system: Human immunodeficiency virus 1; test: Antiviral activity against HIV1 B26 infected in human MT4 cells harboring protease L33F, K45I, M46I, I50V, I54V, A71V, and V82F mutation derived from viral passages with Lopinavir assessed as reduction in viral cytopathogenicity treated 1 hr post infection measured 5 days post infection by MTT assay; type: functional, organism-based; details: Human immunodeficiency virus 1, B26, MT4; procedure, shortened: as §2
[25] = system: Human immunodeficiency virus 1; test: Antiviral activity against HIV1 isolate 11 infected in human MT4 cells obtained from protease inhibitor-resistant patient harboring protease L10I, I15V, K20R, E21Q, E35D, M36I, N37D, R41K, M46L, I54V, I62V, L63P, A71V, T74D, P79A, V82T, I84V, I85V, L90M, I93L mutation derived from viral passages with Lopinavir assessed as reduction in viral cytopathogenicity treated 1 hr post infection measured …; type: functional
[26] = system: Human immunodeficiency virus 1; test: Antiviral activity against wild-type HIV1 RF infected in human MT4 cells assessed as reduction in viral cytopathogenicity treated 1 hr post infection measured 5 days post infection in absence of human serum by MTT assay; type: functional, organism-based; details: Human immunodeficiency virus 1, RF; procedure, shortened: as §2
[27] = system: Human immunodeficiency virus 1; test: Antiviral activity against HIV1 isolate 3 infected in human MT4 cells obtained from protease inhibitor-resistant patient harboring protease L10I, E35D, N37D, […], I54V, L63P, A71V, T74P, I84V, L90M, I93L mutation derived from viral passages with Lopinavir assessed as reduction in viral cytopathogenicity treated 1 hr post infection measured 5 days post infection by MTT assay relative to wild type …; type: functional

| SMILES | Ratio EC50 [1] | Ratio EC50 [2] | Ratio EC50 [3] | Ratio EC50 [4] | Ratio EC50 [5] | Ratio EC50 [6] | Ratio EC50 [7] | Ratio EC50 [8] | Ratio EC50 [9] | EC50 [10] [nM] | further results |
| --- | --- | --- | --- | --- | --- | --- | --- | --- | --- | --- | --- |
| CC(C)(C)NC(=O)[C@@H]1CN(Cc2cccnc2)CCN1C[C@@H](O)C[C@@H](Cc1ccccc1)C(=O)N[C@H]1c2ccccc2C[C@H]1O.O | 14 | 1 | 2 | 5 | 3 | 31 | 76 | 5 | 1 |  |  |
| Cc1c(O)cccc1C(=O)N[C@@H](CSc1ccccc1)[C@H](O)CN1C[C@H]2CCCC[C@H]2C[C@H]1C(=O)NC(C)(C)C | >93 | 1 | 2 | 3 | 5 | 67 | 203 | 6 | 1 |  |  |
| COC(=O)N[C@H](C(=O)N[C@@H](Cc1ccccc1)[C@@H](O)CN(Cc1ccc(-c2ccccn2)cc1)NC(=O)[C@@H](NC(=O)OC)C(C)(C)C)C(C)(C)C [ATAZANAVIR] | 145 | 1 | 16 | 34 | 6 | 31 | 39 | 14 | 1 | 355 | Ratio EC50 [11]: 18; Ratio EC50 [12]: 56; EC50 [13]: 11 nM; Ratio EC50 [14]: 3; Ratio EC50 [15]: 5; EC50 [16]: 296 nM; Ratio EC50 [17]: 15; Ratio EC50 [18]: 172; Ratio EC50 [19]: 5; Ratio EC50 [20]: 25; EC50 [21]: 4 nM; Ratio EC50 [22]: 22; Ratio EC50 [23]: 32; EC50 [24]: 51 nM; Ratio EC50 [25]: 43; EC50 [26]: 7 nM; Ratio EC50 [27]: 89 |
| Cc1cccc(C)c1OCC(=O)N[C@@H](Cc1ccccc1)[C@@H](O)C[C@H](Cc1ccccc1)NC(=O)[C@H](C(C)C)N1CCCNC1=O [LOPINAVIR] |  |  |  |  |  |  |  |  |  | > 10000 |  |
| CC(C)c1nc(CN(C)C(=O)N[C@H](C(=O)N[C@@H](Cc2ccccc2)C[C@H](O)[C@H](Cc2ccccc2)NC(=O)OCc2cncs2)C(C)C)cs1 [RITONAVIR] | >141 | 3 | 14 | 79 | 26.7 | 79 | 1386 | 29 | 7 |  |  |
